{"source": "paper PMC3372611", "about": "(Biochemical Pharmacology, 2012)", "key": {"[1]": {"biological_target": "T1, WT PMAT (Homo sapiens, UniProt Q7RTT9)", "T1 sequence (Q7RTT9 1-530)": "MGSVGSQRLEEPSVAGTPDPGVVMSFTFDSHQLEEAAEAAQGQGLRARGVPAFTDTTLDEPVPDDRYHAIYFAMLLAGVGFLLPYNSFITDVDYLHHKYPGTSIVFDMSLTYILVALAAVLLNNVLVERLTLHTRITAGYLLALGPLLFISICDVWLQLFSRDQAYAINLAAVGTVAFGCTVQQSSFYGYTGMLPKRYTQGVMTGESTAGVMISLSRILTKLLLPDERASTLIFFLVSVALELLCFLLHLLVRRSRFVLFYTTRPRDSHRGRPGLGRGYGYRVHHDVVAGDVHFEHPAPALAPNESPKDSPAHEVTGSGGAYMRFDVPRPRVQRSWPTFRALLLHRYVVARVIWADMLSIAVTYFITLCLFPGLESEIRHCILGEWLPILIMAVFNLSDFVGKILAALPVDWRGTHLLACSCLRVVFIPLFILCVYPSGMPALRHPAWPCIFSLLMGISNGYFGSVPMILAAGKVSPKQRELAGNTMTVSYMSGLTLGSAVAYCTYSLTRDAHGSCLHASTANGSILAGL", "assay": "Inhibition of [3H]MPP+ uptake in WT PMAT-transfected MDCK cells", "assay_type": "cell-based", "in_short": "(§1)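 Stably transfected MDCK cells (YFP-tagged WT or I89M human PMAT) at confluence were exposed 1 min at 37°C in KRH buffer (pH 7.4) to [3H]MPP+ (1 μM) with or without test compound at various concentrations. Cells were washed in ice-cold KRH, counted by scintillation, and normalized to protein. IC50 came from fitting total uptake to a Hill-type equation with residual baseline. Wells in triplicate; three independent experiments on different passages; mean ± S.D.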"}, "[2]": {"biological_target": "T2, PMAT I89M mutant (Homo sapiens, UniProt Q7RTT9, I89M)", "T2 sequence (Q7RTT9 1-530 I89M)": "T1 sequence (Q7RTT9 1-530) with I89M", "assay": "Inhibition of [3H]MPP+ uptake in I89M-transfected MDCK cells", "assay_type": "cell-based", "in_short": "as §1"}, "[3]": {"biological_target": "T2, PMAT I89M mutant", "assay": "Concentration-dependent [3H]MPP+ uptake", "assay_type": "cell-based", "details": "MPP+ as substrate", "in_short": "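MDCK cells stably expressing YFP-tagged WT or I89M human PMAT (G418-selected, FACS-sorted) were grown 2–3 days to ~90–100% confluence. Cells were preincubated 15 min in KRH buffer (pH 7.4) at 37°C, then given various [3H]MPP+ concentrations for 1 min at 37°C. Uptake was read by scintillation and normalized to protein. Vector-cell uptake was subtracted, and Km and Vmax came from Michaelis-Menten nonlinear least-squares fits. Wells in triplicate; n=3 passages.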"}, "[4]": {"biological_target": "ENT1", "details": "mammalian ENT1 proteins; cited from earlier work"}, "[5]": {"system": "ENT2", "details": "ENT2 transporters; cited from earlier work"}}, "note": "Positions count from the first letter of the chain named. Where “and” joins values, the source holds several entries; their conditions need not be identical. Identical values can stand only once.", "data": [{"smiles": "COc1cc(C(=O)OCCCN2CCCN(CCCOC(=O)c3cc(OC)c(OC)c(OC)c3)CC2)cc(OC)c1OC", "note": "[Dilazep, dilazep]", "values": [{"measurement": "IC50", "setting": "[1]", "value": "16.6 ± 2.1", "unit": "µM"}, {"measurement": "IC50", "setting": "[2]", "value": "6.6 ± 0.5", "unit": "µM"}, {"measurement": "Increase in transporter sensitivity to inhibition, I89M vs WT PMAT", "setting": "[2]; inhibition of MPP+ uptake", "value": "2.5 fold and ~ 2.5 fold"}]}, {"smiles": "OCCN(CCO)c1nc(N2CCCCC2)c2nc(N(CCO)CCO)nc(N3CCCCC3)c2n1", "note": "[Dipyridamole, dipyridamole]", "values": [{"measurement": "IC50", "setting": "[2]", "value": "4.6 ± 1.8", "unit": "µM"}, {"measurement": "Change in inhibition, I89M vs WT PMAT (in words)", "setting": "[2]; inhibition of MPP+ uptake", "value": "no significant changes"}]}, {"smiles": "C[n+]1ccc(-c2ccccc2)cc1", "note": "[MPP^+, 1-methyl-4-phenylpyridinium]", "values": [{"measurement": "Decrease in maximal transport velocity (Vmax), I89M vs WT PMAT", "setting": "[3]", "value": "2.7 fold and ~ 2.7 fold"}, {"measurement": "Decrease in transport efficiency (Vmax/Km), I89M vs WT PMAT", "setting": "[3]", "value": 3.7, "unit": "fold"}]}, {"smiles": "O=[N+]([O-])c1ccc(CSc2ncnc3c2ncn3[C@@H]2O[C@H](CO)[C@@H](O)[C@H]2O)cc1", "note": "[NBMPR, nitrobenzylmercaptopurine riboside]", "values": [{"measurement": "Change in inhibition, I89M vs WT PMAT (in words)", "setting": "[2]; inhibition of MPP+ uptake", "value": "no significant changes"}, {"measurement": "Kd", "setting": "[4]", "value": "0.001 to 0.01", "unit": "µM"}, {"measurement": "Concentration at which the transporter becomes sensitive", "setting": "[5]", "value": "> 10", "unit": "µM"}]}]}
